Measurements reported in ChEMBL document CHEMBL3576847, “Discovery of 1-(3,3-dimethylbutyl)-3-(2-fluoro-4-methyl-5-(7-methyl-2-(methylamino)pyrido[2,3-d]pyrimidin-6-yl)phenyl)urea (LY3009120) as a pan-RAF inhibitor with minimal paradoxical activation and activity against BRAF or RAS mutant tumor cells” (J Med Chem, 2015).
Values after ≈ are worked out from the molar mass of the structure shown. Active and inactive are the calls of the source. The rule behind the calls is not given here.

Columns and labels:
[1] = biological target: Serine/threonine-protein kinase B-raf (Homo sapiens, UniProt P15056); experiment: Inhibition of wild type BRAF (unknown origin) assessed as ADP formation measured for 5 hrs by pyruvate kinase/lactate dehydrogenase coupled assay in presence of ATP, MEK1, NADH
Serine/threonine-protein kinase B-raf (Homo sapiens, UniProt P15056), sequence (P15056 whole entry): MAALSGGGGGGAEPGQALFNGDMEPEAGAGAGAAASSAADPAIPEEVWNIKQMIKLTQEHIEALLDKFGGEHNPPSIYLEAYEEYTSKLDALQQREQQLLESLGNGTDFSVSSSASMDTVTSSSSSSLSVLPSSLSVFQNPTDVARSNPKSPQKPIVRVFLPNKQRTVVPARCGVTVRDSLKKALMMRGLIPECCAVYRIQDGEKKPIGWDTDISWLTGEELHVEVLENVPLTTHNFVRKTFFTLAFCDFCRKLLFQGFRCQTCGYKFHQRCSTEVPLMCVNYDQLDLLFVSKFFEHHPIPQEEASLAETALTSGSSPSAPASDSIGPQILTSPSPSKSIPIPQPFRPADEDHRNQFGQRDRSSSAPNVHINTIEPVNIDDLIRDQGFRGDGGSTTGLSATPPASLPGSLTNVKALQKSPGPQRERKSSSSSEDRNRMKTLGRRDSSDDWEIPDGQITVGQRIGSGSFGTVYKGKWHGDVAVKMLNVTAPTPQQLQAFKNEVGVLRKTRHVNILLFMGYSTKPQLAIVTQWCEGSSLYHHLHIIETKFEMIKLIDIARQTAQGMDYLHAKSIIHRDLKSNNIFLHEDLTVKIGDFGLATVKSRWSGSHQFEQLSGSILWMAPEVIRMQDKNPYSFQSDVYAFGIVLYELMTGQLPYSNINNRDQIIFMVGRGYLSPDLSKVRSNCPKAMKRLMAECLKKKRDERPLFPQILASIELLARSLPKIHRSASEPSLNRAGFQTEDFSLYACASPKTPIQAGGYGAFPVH

[2] = biological target: T1, Serine/threonine-protein kinase B-raf (Homo sapiens, UniProt P15056, V600E); experiment: Inhibition of BRAF V600E mutant in human A375 cells assessed as inhibition of ERK phosphorylation measured after 72 hrs by ELISA assay; assay type: cell-based, A-375
T1 sequence (P15056 2-766 V600E limits assumed): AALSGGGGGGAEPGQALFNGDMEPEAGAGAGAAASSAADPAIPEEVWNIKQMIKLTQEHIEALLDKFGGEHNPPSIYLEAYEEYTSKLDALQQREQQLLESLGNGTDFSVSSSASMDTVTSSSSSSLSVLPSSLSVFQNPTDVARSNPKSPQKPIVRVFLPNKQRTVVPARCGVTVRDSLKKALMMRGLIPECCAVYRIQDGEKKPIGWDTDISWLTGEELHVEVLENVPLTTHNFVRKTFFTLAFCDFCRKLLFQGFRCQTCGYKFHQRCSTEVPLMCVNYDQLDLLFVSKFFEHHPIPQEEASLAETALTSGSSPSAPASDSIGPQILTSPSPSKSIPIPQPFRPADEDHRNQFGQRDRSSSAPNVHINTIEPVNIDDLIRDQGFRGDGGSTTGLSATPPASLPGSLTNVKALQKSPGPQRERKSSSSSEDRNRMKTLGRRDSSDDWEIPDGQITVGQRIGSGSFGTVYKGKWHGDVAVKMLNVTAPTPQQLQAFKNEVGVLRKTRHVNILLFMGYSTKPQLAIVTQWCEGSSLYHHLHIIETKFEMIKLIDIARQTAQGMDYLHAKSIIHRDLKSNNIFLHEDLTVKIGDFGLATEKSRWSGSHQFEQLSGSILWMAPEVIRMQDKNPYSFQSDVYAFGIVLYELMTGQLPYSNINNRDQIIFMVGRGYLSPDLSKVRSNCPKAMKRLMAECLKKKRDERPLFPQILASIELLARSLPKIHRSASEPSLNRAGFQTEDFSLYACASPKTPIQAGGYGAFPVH

[3] = biological target: GTPase KRas (Homo sapiens, UniProt P01116, G13D); experiment: Inhibition of KRAS G13D mutant in human HCT116 cells assessed as inhibition of ERK phosphorylation by ELISA; assay type: cell-based, HCT-116
GTPase KRas, sequence (P01116 whole entry G13D): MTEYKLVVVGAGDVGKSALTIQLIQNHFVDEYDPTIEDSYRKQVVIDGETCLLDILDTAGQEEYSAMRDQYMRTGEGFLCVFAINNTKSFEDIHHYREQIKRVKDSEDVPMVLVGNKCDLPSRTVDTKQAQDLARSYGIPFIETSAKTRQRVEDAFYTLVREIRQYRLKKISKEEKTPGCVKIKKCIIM
Procedure, shortened: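 HCT116 cells (KRAS G13D, BRAF WT; RAF signalling via CRAF) were treated with compound, and the change in cellular phospho-ERK was measured. IC50 was taken as the concentration inhibiting phospho-ERK.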

[4] = tested on: A-375; experiment: cells; conditions: Homo sapiens, A-375, 72 h
[5] = biological target: T1, Serine/threonine-protein kinase B-raf; experiment: Inhibition of recombinant BRAF V600E mutant (unknown origin) assessed as ADP formation measured for 5 hrs by pyruvate kinase/lactate dehydrogenase coupled assay in presence of ATP, MEK1, NADH
[6] = biological target: Vascular endothelial growth factor receptor 2 (Homo sapiens, UniProt P35968); experiment: Inhibition of KDR (unknown origin)
Vascular endothelial growth factor receptor 2, sequence (P35968 whole entry): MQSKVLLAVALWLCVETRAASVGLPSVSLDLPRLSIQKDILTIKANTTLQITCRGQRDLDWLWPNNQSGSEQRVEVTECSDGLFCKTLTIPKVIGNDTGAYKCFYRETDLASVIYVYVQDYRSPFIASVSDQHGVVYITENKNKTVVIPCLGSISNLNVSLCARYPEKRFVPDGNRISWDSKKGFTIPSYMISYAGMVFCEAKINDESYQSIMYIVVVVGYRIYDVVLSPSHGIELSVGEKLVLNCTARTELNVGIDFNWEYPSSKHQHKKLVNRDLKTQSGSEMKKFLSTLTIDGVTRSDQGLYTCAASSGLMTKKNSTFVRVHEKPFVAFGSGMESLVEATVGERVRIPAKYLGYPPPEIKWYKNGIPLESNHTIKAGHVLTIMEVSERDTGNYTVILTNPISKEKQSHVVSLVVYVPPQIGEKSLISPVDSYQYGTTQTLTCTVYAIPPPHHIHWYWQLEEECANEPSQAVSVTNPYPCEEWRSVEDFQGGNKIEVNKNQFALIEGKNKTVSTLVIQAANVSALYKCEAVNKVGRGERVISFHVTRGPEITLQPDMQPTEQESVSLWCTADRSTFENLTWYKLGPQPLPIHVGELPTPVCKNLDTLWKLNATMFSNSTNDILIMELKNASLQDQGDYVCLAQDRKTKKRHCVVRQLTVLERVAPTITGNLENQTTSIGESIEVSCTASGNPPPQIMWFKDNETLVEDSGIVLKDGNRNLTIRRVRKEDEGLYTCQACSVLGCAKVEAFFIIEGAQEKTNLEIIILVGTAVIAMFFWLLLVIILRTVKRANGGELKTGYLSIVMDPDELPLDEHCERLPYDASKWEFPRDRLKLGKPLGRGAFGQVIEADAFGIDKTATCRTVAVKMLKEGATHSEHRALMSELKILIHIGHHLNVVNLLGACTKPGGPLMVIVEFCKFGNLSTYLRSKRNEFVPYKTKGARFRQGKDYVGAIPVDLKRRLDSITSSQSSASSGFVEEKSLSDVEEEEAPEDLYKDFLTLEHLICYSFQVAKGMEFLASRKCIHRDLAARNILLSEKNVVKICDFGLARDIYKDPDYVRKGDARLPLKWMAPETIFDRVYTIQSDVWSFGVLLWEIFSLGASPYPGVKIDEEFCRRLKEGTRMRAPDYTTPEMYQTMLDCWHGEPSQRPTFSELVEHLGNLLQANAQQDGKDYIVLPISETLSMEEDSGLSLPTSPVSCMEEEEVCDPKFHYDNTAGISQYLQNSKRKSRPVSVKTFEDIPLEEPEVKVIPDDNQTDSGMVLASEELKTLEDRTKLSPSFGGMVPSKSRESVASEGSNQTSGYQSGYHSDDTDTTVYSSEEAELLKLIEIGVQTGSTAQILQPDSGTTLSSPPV

[7] = biological target: Dual specificity mitogen-activated protein kinase kinase; MEK1/2 (Homo sapiens, UniProt P36507+Q02750); experiment: Inhibition of MEK (unknown origin)
[8] = biological target: RAF proto-oncogene serine/threonine-protein kinase (Homo sapiens, UniProt P04049); experiment: Inhibition of wild type CRAF (unknown origin) assessed as ADP formation measured for 5 hrs by pyruvate kinase/lactate dehydrogenase coupled assay in presence of ATP, MEK1, PEP, NADH
RAF proto-oncogene serine/threonine-protein kinase, sequence (P04049 whole entry): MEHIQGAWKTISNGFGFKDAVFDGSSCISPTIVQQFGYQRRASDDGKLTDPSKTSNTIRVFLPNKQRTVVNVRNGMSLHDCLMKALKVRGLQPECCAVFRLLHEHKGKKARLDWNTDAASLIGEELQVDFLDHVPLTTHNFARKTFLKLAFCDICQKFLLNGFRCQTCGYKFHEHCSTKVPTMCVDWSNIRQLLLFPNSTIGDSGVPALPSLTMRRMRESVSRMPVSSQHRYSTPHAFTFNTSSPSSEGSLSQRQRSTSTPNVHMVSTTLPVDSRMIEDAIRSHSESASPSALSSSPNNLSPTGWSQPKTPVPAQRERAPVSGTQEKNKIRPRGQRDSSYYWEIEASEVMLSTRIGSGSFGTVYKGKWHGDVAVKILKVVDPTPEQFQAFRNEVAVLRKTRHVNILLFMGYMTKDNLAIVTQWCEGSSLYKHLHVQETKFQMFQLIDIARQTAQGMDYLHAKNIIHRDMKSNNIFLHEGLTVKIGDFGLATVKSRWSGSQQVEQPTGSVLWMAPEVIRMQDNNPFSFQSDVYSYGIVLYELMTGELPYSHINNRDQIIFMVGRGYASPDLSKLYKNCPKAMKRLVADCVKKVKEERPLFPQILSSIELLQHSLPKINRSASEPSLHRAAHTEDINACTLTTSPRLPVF

[9] = tested on: HCT-116; experiment: cells; conditions: Homo sapiens, HCT-116, 67 h
[10] = Oral bioavailability in rat administered as suspension; assay type: ADME, organism-based; conditions: in vivo
[11] = Clearance in iv dosed rat administered as suspension; assay type: ADME, organism-based; conditions: in vivo
[12] = Paradoxical activation of RAS/RAF/MEK signaling pathway in human HCT116 cells expressing wild type BRAF assessed as ERK phosphorylation at 0.34 to 20000 nM; assay type: cell-based; conditions: HCT-116
[13] = biological target: Serine/threonine-protein kinase A-Raf (Homo sapiens, UniProt P10398); experiment: Competitive binding affinity to ARAF in human A375 cells after 15 mins in presence of ATP analogue; assay type: cell-based, A-375
Serine/threonine-protein kinase A-Raf, sequence (P10398 whole entry): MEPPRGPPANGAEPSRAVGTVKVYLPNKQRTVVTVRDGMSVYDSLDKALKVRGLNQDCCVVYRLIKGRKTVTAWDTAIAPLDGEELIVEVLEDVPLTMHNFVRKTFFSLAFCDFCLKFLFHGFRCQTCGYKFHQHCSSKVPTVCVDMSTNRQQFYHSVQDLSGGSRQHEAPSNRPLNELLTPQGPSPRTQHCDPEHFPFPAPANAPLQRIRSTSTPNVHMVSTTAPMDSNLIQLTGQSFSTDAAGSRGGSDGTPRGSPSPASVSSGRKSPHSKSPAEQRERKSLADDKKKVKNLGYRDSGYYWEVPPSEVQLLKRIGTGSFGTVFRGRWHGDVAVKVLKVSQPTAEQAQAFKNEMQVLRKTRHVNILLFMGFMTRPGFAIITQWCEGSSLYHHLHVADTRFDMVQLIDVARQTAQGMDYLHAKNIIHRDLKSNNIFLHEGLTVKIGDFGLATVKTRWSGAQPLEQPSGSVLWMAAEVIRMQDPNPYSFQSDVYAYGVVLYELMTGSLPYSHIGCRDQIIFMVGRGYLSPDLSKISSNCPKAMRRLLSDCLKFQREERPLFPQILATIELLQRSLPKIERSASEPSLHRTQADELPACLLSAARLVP

[14] = Solubility of the compound in simulated fed intestinal fluid; assay type: ADME
[15] = tested on: Mus musculus; experiment: In vivo inhibition of BRAF V600E mutant in human A375 cells xenografted in po dosed athymic nu/nu mouse assessed as plasma concentration required to inhibit ERK phosphorylation by 80% after 2 hrs by ELISA; assay type: functional, A-375
[16] = organism: Canis familiaris; experiment: Toxicity in dog assessed as skeletal muscle degeneration; assay type: organism-based, Canis lupus familiaris; conditions: in vivo
[17] = Oral bioavailability in dog administered as suspension; assay type: ADME, organism-based, Canis lupus familiaris; conditions: in vivo
[18] = Clearance in po dosed rat administered as suspension; assay type: ADME, organism-based; conditions: in vivo
[19] = tested on: Mus musculus; experiment: Toxicity in athymic nu/nu mouse xenografted with human HT-29 cells assessed as body weight loss at 10 to 20 mg/kg, po bid administered for 28 days; assay type: organism-based; conditions: in vivo, 672 h
Procedure, shortened: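 HT-29 (BRAF V600E) xenograft mice dosed orally for 28 days; body weight loss monitored.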

[20] = tested on: Mus musculus; experiment: In vivo inhibition of BRAF V600E mutant in human A375 cells xenografted in po dosed athymic nu/nu mouse assessed as plasma concentration required to inhibit ERK phosphorylation by 50% after 2 hrs by ELISA; assay type: functional, A-375
[21] = organism: Canis familiaris; experiment: Toxicity in dog assessed as inflammation; assay type: organism-based, Canis lupus familiaris; conditions: in vivo
[22] = organism: Rattus norvegicus; experiment: Toxicity in rat assessed as bone marrow hypocellularity; assay type: organism-based; conditions: in vivo
[23] = Clearance in po dosed dog administered as suspension; assay type: ADME, organism-based, Canis lupus familiaris; conditions: in vivo
[24] = organism: Rattus norvegicus; experiment: Toxicity in rat assessed as hyperbilirubinemia; assay type: organism-based; conditions: in vivo
[25] = tested on: Mus musculus; experiment: In vivo inhibition of BRAF V600E mutant in human HT-29 cells xenografted in po dosed athymic nu/nu mouse assessed as inhibition of ERK phosphorylation administered as bid for 28 days by Western blot
[26] = tested on: Mus musculus; experiment: In vivo inhibition of BRAF V600E mutant in human A375 cells xenografted in po dosed athymic nu/nu mouse assessed as inhibition of ERK phosphorylation after 2 hrs by ELISA; assay type: functional; conditions: A-375, po
[27] = Solubility of the compound in simulated fasted intestinal fluid; assay type: ADME
[28] = organism: Canis familiaris; experiment: Toxicity in dog assessed as hyperbilirubinemia; assay type: organism-based, Canis lupus familiaris; conditions: in vivo
[29] = organism: Canis familiaris; experiment: Toxicity in dog assessed as bone marrow hypocellularity; assay type: organism-based, Canis lupus familiaris; conditions: in vivo
[30] = organism: Rattus norvegicus; experiment: Toxicity in rat assessed as skeletal muscle degeneration; assay type: organism-based; conditions: in vivo
[31] = organism: Rattus norvegicus; experiment: Toxicity in rat assessed as inflammation; assay type: organism-based; conditions: in vivo
[32] = tested on: Mus musculus; experiment: In vivo inhibition of BRAF V600E mutant in human HT-29 cells xenografted in athymic nu/nu mouse assessed as inhibition of ERK phosphorylation at 10 to 20 mg/kg, po bid administered for 28 days by Western blot analysis; assay type: functional, organism-based
Procedure, shortened: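 HT-29 (BRAF V600E) xenografts in mice, oral dosing for 28 days; after dosing, tumors from individual animals analysed for phospho-ERK by Western blot.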

Structure (SMILES)	IC50 [1]	IC50 [2]	IC50 [3]	IC50 [4]	IC50 [5]	IC50 [6]	IC50 [7]	IC50 [8]	IC50 [9]	bioavailability [10]	further results
CCn1c(=O)c(-c2cc(NC(=O)NCCC(C)(C)C)c(F)cc2C)cc2cnc(NC)cc21	11 nM	40 nM	120 nM	34 nM	4.2 nM	25 nM	2500 nM	5.2 nM	130 nM		
CNc1ncc2cc(-c3cc(NC(=O)NCCC(C)(C)C)c(F)cc3C)cnc2n1	4.4 nM	27 nM	16 nM	18 nM	2 nM	1900 nM	> 20000 nM	1.2 nM	110 nM		
CNc1cc2nc(C)c(-c3cc(NC(=O)NCCC(C)(C)C)c(F)cc3C)cc2cn1	28 nM	47 nM	120 nM	11 nM	18 nM	170 nM	5900 nM	5.6 nM	320 nM	30%	clearance [11]: 3.36 mL/min/kg
CCCS(=O)(=O)Nc1ccc(F)c(C(=O)c2c[nH]c3ncc(-c4ccc(Cl)cc4)cc23)c1F [VEMURAFENIB]			16600 nM	170 nM		360 nM	1500 nM		> 10000 nM		Activity [12]: Active; IC50 [13]: 950 nM
CCn1c(=O)c(-c2ccc(F)c(NC(=O)Nc3cc(C(C)(C)C)no3)c2)cc2cnc(NC)cc21	10 nM	96 nM	91 nM	56 nM	1.2 nM	1.9 nM	4000 nM	2.9 nM	160 nM	28%	solubility [14]: 310 µg/mL (≈ 648 µM); INH [15]: 843 ng/mL; Activity [16]: Toxic; bioavailability [17]: 69%; CL/F [18]: 13 mL/min/kg; Activity [19]: Non-toxic; INH [20]: 167 ng/mL; Activity [21]: Toxic; Activity [22]: Toxic; CL/F [23]: 14 mL/min/kg; Activity [24]: Toxic; inhibition [25]: Dose-dependent effect; ED50 [26]: 10.4 mg/kg; ED80 [26]: 20.5 mg/kg; solubility [27]: 41 µg/mL (≈ 85.7 µM); Activity [28]: Toxic; Activity [29]: Toxic; Activity [30]: Toxic; Activity [31]: Toxic; inhibition [32]: Active
CNc1cc2nc(C)c(-c3cc(NC(=O)NCCC(C)(C)C)ccc3C)cc2cn1	27 nM	140 nM	270 nM	35 nM	4.3 nM		> 20000 nM	6.7 nM	510 nM		
